VIM-2 inhibitor: inhibitors of Pseudomonas aeruginosa VIM-2 metallo-beta-lactamase | purified VIM-2, nitrocefin hydrolysis, epi-absorbance fluorescence | inhibition, % at 5.6 µM | 290,000 compounds, 0.89% hits;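 active = inhibition above the mean of all tested compounds plus 3 SD, cutoff set per screening run, cut at about 7.5% in these data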;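 also: red hydrolysis product quenches plate fluorescence so inhibitors raise well fluorescence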
IMP-1 inhibitor: blocks Pseudomonas aeruginosa IMP-1 metallo-beta-lactamase | AID 1556 | 290,000 compounds, 0.45% hits | inhibition, % at 5.6 µM | purified IMP-1, nitrocefin hydrolysis, epi-absorbance fluorescence;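 active = inhibition above the mean plus 3 SD of all compounds in the same screening run, cut at about 4.5% in these data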
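System: purified recombinant IMP-1 beta-lactamase. Medium: Zinc- and detergent-supplemented HEPES buffer, pH 7.1. Compound: one 5.6 µM dose […]. Schedule: 15 min preincubation plus 25 min reaction at 25 °C. Technique: Epi-absorbance fluorescence, 480 nm excitation, 530 nm emission.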
PLC-beta3 inh: PLC-beta3 (human) inhibition, primary screen; Purified PLC-beta3, fluorogenic substrate, fluorescence; inhibition, % at 12.2 µM; 370,000 compounds, 0.18% hits; Q01970
PvdQ acylase: P. aeruginosa PvdQ acylase inhibition. purified PvdQ acylase, fluorescence plate reader. inhibition, % at 10 µM. 340,000 compounds, 0.063% hits; in the data active = inhibition above about 30%, passing the limit was not always enough
PLC-gamma1 inh: PLC-gamma1 (human) inhibition, primary screen; P19174; purified PLC-gamma1, fluorogenic substrate, fluorescence; inhibition, % at 12.2 µM; 370,000 compounds, 0.84% hits; in the data active = inhibition above about 9.5%
Target sequence (P19174 whole entry, looked up): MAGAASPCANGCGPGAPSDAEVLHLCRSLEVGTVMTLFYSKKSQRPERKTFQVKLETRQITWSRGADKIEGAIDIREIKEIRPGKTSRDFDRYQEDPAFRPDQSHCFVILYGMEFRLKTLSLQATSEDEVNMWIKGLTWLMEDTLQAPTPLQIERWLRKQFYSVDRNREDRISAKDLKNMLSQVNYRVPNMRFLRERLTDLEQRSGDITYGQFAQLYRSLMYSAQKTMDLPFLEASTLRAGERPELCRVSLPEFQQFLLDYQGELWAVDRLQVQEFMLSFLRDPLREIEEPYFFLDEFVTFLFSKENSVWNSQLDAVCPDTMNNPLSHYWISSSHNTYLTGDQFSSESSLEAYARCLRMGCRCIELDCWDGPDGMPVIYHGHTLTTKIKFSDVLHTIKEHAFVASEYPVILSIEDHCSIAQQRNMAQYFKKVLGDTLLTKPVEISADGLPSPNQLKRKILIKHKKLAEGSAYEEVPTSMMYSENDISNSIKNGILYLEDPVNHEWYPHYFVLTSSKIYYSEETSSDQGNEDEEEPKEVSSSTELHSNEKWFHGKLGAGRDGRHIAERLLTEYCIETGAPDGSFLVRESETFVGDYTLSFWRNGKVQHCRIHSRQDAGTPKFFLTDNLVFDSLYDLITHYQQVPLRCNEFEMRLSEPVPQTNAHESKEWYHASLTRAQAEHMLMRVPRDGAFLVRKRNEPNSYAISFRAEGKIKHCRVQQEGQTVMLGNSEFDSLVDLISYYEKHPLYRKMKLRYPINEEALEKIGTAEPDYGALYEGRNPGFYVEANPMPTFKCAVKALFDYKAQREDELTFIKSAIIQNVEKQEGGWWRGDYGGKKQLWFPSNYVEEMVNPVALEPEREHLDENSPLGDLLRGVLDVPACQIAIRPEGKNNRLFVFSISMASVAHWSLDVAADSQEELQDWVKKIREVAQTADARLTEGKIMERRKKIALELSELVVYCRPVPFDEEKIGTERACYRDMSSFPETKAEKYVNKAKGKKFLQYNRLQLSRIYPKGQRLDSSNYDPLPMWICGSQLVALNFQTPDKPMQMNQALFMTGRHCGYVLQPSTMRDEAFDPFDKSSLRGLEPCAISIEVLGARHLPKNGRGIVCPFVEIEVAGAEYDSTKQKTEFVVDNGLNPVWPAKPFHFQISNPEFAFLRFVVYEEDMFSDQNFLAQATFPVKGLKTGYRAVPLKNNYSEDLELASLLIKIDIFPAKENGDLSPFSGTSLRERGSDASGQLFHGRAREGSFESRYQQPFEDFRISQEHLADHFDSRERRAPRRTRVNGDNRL
PLCgamma1 ctr: inhibits human PLC-gamma1 in PLC-beta3 counter-screen. purified PLC-gamma1, fluorogenic substrate, fluorescence. shares compounds with PLC-gamma1 inh. AID 743258. inhibition, % at 12.3 µM. 3,300 compounds, 3.1% hits; in the data active = inhibition above about 9.5%
PLCb3 confirm: human PLC-beta3 inhibition, confirmation. shares compounds with PLC-gamma1 inh. purified PLC-beta3, fluorogenic substrate fluorescence. inhibition, % at 12.3 µM. 3,300 compounds, 1% hits
Large screens that a line does not name were inactive (follow-up assays come after a bar, where shown). Most compounds without a hit are left out; they make up all but 2% or so of the library. Rule as the data show it, unless noted: active = inhibition above about 11%; inactive = the rest.

O=Cc1cc(N=Nc2ccc(S(=O)(=O)O)cc2)ccc1O	PLC-gamma1 inh 14 (no result: VIM-2 inhibitor, IMP-1 inhibitor) | PLCgamma1 ctr 16 | PLCb3 confirm inactive
O=C(NCc1ccc2c(c1)OCO2)C1COc2ccccc2O1 (stereo unspecified)	PLC-gamma1 inh 11 | PLCgamma1 ctr inactive | PLCb3 confirm inactive
O=C(Nc1cccnc1)C12CC3CC(CC(C3)C1)C2	PLC-beta3 inh 11 | PLCgamma1 ctr inactive | PLCb3 confirm inactive
C[C@@H]1CCCCO[C@@H](CN(C)S(=O)(=O)c2ccccc2)[C@@H](C)CN([C@H](C)CO)C(=O)c2cc(NS(=O)(=O)c3ccc(F)cc3)ccc2O1	PLC-gamma1 inh 17 (no result: VIM-2 inhibitor, IMP-1 inhibitor, PvdQ acylase) | PLCgamma1 ctr inactive | PLCb3 confirm inactive
COCCN1CCCc2nc(-c3ccc(Br)cc3)ccc21	none (no result: VIM-2 inhibitor, IMP-1 inhibitor, PvdQ acylase)
O=C(Oc1ccc(/C=N/NC(=O)c2ccco2)cc1)c1ccccc1	PLC-gamma1 inh 10 (no result: VIM-2 inhibitor, IMP-1 inhibitor) | PLCgamma1 ctr inactive | PLCb3 confirm inactive
O=C1CC(N2CCN(Cc3ccccc3)CC2)C(=O)N1c1ccccc1 (stereo unspecified)	PLC-gamma1 inh 11 | PLCgamma1 ctr inactive | PLCb3 confirm inactive
O=C(COc1ncnc2ccccc12)NC1CCS(=O)(=O)C1 (stereo unspecified)	PLC-gamma1 inh 10 | PLCgamma1 ctr inactive | PLCb3 confirm inactive
Nn1c(SCc2cn3cc(Cl)ccc3n2)nnc1-c1ccncc1	PLC-gamma1 inh 11 | PLCgamma1 ctr inactive | PLCb3 confirm inactive
COc1ccc(Oc2c(-c3cccs3)cnn(-c3ccc(C)cc3)c2=O)cc1	none (no result: VIM-2 inhibitor, IMP-1 inhibitor, PvdQ acylase)
O=C(c1ccco1)N1CCN(Cc2nnc(-c3ccccc3F)o2)CC1	PLC-gamma1 inh 9.8 | PLCgamma1 ctr inactive | PLCb3 confirm inactive
CC(C)C[C@@H]1COc2cc(Br)ccc2S(=O)(=O)N1Cc1cn(Cc2ccccc2)nn1	none (no result: VIM-2 inhibitor, IMP-1 inhibitor, PvdQ acylase)
CNc1nc(C)nc(N/N=C/c2ccccc2)n1	PLC-gamma1 inh 11 | PLCgamma1 ctr inactive | PLCb3 confirm inactive
O=C(c1ccc(F)cc1)N1CCN(c2ccccn2)CC1	none
OCCN1CCCC12CCC(c1ccccc1)CC2 (stereo unspecified)	none (no result: VIM-2 inhibitor, IMP-1 inhibitor, PvdQ acylase)
CCO[C@H]1OC(C(=O)N2CCN(C)CC2)=C[C@@H](c2ccc3c(c2)OCO3)[C@@H]1CCCO	PLC-beta3 inh 20 | PLCgamma1 ctr inactive | PLCb3 confirm inactive
CCOC(=O)c1c(NC(=S)N2CCN(C)CC2)sc(C)c1-c1ccccc1	PLC-gamma1 inh 11 | PLCgamma1 ctr inactive | PLCb3 confirm inactive
O=C(c1cnc2c(c1)COc1ccc(Cl)cc1-2)c1ccccc1O	PLC-gamma1 inh 12 | PLCgamma1 ctr inactive | PLCb3 confirm inactive
C[C@@H]1CN([C@H](C)CO)C(=O)c2cc(NC(=O)Nc3ccccc3)ccc2O[C@@H](C)CCCCO[C@H]1CN(C)S(=O)(=O)c1ccc(F)cc1	none (no result: VIM-2 inhibitor, IMP-1 inhibitor, PvdQ acylase)
CCN(CC)C(=O)c1cc2c(=O)n3ccccc3nc2s1	none
CCCS(=O)(=O)NC(=O)C1(C)CCN(C(=O)c2cc(C)nn2C(C)(C)C)C1 (stereo unspecified)	PLC-gamma1 inh 9.8 (no result: VIM-2 inhibitor, IMP-1 inhibitor, PvdQ acylase) | PLCgamma1 ctr inactive | PLCb3 confirm inactive
CC(=O)N1c2ccc(S(=O)(=O)N3c4ccccc4CC3C)cc2CC1C (stereo unspecified)	none
O=C(O)c1cccc2[nH]c(C(F)(F)F)nc12	none
COc1cccc(C(=O)Nc2cccc(C(=O)N3CCOCC3)c2)c1	none
CC1Cc2ccccc2N1S(=O)(=O)c1ccc2c(c1)n(C)c(=O)c(=O)n2C (stereo unspecified)	PLC-gamma1 inh 9.6 | PLCgamma1 ctr inactive | PLCb3 confirm inactive
CC(=Nc1ccc(C)c(C)c1)C1=C(O)CSC1=O	none
O=C(CSc1nnc(-c2ccccc2)n1-c1ccc(Cl)cc1)Nc1ccccc1-c1ccccc1	none (no result: VIM-2 inhibitor, IMP-1 inhibitor, PvdQ acylase)
O=C(Nc1ccc(Cl)cc1)N1CCN(Cc2nc3ccccc3c(=O)[nH]2)CC1	none (no result: VIM-2 inhibitor, IMP-1 inhibitor, PvdQ acylase)
CN(C)Cc1c(O)ccc2c3c(c(=O)oc12)CCCCC3	none
O=c1cc([O-])[n+]2c3n1CCCN3CCC2	PLC-beta3 inh 12 | PLCgamma1 ctr inactive | PLCb3 confirm inactive
O=c1[nH]cnc2c1sc1nc(-c3ccccc3)c3c(c12)CCCC3	none
CC(=O)c1cccc(NC(=O)Cc2cccs2)c1	none

Assay outcomes: PubChem, several laboratories
